Assay results: paper PMC8519014 (Journal of pharmaceutical and biomedical analysis, 2017)
Structures can show the parent of a compound that is named as a salt.

Test: Mice pharmacokinetic study after oral administration of a mixture of 11 TKIs
Assay type: in vivo, FVB wild-type mice
Details: for Cmax / concentration at 15 min / concentration at 30 min / concentration at 45 min / concentration at 60 min / concentration at 120 min / concentration at 240 min / Tmax / AUC(0-t): 1 mg/kg; for Tmax: oral gavage 1 mg/kg each as a mixture of 11 TKIs, FVB wild-type mice, blood, n = 4
Summary of the method: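 Male FVB mice (25–30 g, 10–12 weeks) fasted overnight with water, then oral gavage of an 11-TKI cassette in oral suspension vehicle (0.06 mg/ml each), 1 mg/kg. Tail-tip blood (~15 μl, heparinized) taken at 15–1440 min (nine points). Quantified by UHPLC BEH C18–ESI triple-quadrupole MS/MS against blank-blood calibrants (acetonitrile/testosterone IS precipitation). Non-compartmental parameters, n = 4.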

[1] = male, FVB wild-type, mouse, whole blood, po
[2] = male, FVB wild-type, mouse, whole blood, po, Tmax

Row | SMILES | Cmax [1] | concentration at 15 min [1] | concentration at 30 min [1] | concentration at 45 min [1] | concentration at 60 min [1] | concentration at 120 min [1] | concentration at 240 min [1] | Tmax [2] | Detection in blood after oral dosing (oral 1 mg/kg as mixture of 11 TKIs, mice) | AUC(0-t) [1] | Tmax | Systemic exposure (AUC) relative to sorafenib (pazopanib AUC versus sorafenib AUC, oral 1 mg/kg as mixture of 11 TKIs, mice)
1 | C#Cc1cccc(Nc2ncnc3cc(OCCOC)c(OCCOC)cc23)c1 [Erlotinib, erlotinib hydrochloride] | 147 ± 62.2 ng/mL | 147 ± 62.2 ng/mL | 124 ± 45 ng/mL | 120 ± 97.6 ng/mL | 87.6 ± 87.6 ng/mL | 23 ± 37.7 ng/mL | 14.4 ± 24.9 ng/mL | 0.25 h | – | – | – | –
2 | Cc1cn(-c2cc(NC(=O)c3ccc(C)c(Nc4nccc(-c5cccnc5)n4)c3)cc(C(F)(F)F)c2)cn1 [Nilotinib, nilotinib] | – | 62.1 ± 32.8 ng/mL | 59.1 ± 31.4 ng/mL | 69 ± 37.2 ng/mL | 68.8 ± 26.8 ng/mL | 67.3 ± 64.3 ng/mL | 34.6 ± 33.1 ng/mL | – | – | – | – | –
3 | CN(C)C/C=C/C(=O)Nc1cc2c(Nc3ccc(F)c(Cl)c3)ncnc2cc1O[C@H]1CCOC1 [Afatinib, afatinib] | – | – | – | – | – | – | – | – | not detected | – | – | –
4 | Cc1ccc(Nc2nccc(N(C)c3ccc4c(C)n(C)nc4c3)n2)cc1S(N)(=O)=O [Pazopanib, pazopanib hydrochloride] | 717 ± 206 ng/mL | – | – | – | – | – | – | ~1.62 h | – | 4150 ng·h/mL | 1.62 ± 1.11 h | 7.5 times
5 | CS(=O)(=O)CCNCc1ccc(-c2ccc3ncnc(Nc4ccc(OCc5cccc(F)c5)c(Cl)c4)c3c2)o1 [Lapatinib, lapatinib] | – | 8.8 ± 12.7 ng/mL | 16.3 ± 28.2 ng/mL | 21.4 ± 25.6 ng/mL | 21.2 ± 25.7 ng/mL | 20.1 ± 28.2 ng/mL | 18.1 ± 25.4 ng/mL | – | – | – | – | –
6 | COc1cc2ncnc(Nc3ccc(F)c(Cl)c3)c2cc1OCCCN1CCOCC1 [Gefitinib, gefitinib] | – | 24.7 ± 22 ng/mL | 32.4 ± 28.1 ng/mL | 36.7 ± 41.5 ng/mL | 33.2 ± 42.7 ng/mL | 21.8 ± 25.5 ng/mL | 32.7 ± 26.3 ng/mL | – | – | – | – | –
7 | CCN(CC)CCNC(=O)c1c(C)[nH]c(/C=C2\C(=O)Nc3ccc(F)cc32)c1C [Sunitinib, sunitinib malate] | – | 9.4 ± 12.1 ng/mL | 18.4 ± 10.6 ng/mL | 22.8 ± 18.9 ng/mL | 12.7 ± 20 ng/mL | 14.7 ± 15.8 ng/mL | – | – | – | – | – | –
8 | CNC(=O)c1ccccc1Sc1ccc2c(/C=C/c3ccccn3)n[nH]c2c1 [Axitinib, axitinib] | – | 51.7 ± 40 ng/mL | 42.7 ± 19.3 ng/mL | 46.1 ± 39.6 ng/mL | 34.2 ± 37.3 ng/mL | 11.1 ± 16.4 ng/mL | 4.8 ± 26.8 ng/mL | – | – | – | – | –
9 | Cc1nc(Nc2ncc(C(=O)Nc3c(C)cccc3Cl)s2)cc(N2CCN(CCO)CC2)n1 [Dasatinib, dasatinib] | – | 9.1 ± 18.2 ng/mL | 21.5 ± 19.2 ng/mL | 34.3 ± 41.6 ng/mL | 24.8 ± 49.7 ng/mL | 18.4 ± 23.1 ng/mL | 10.1 ± 20.2 ng/mL | – | – | – | – | –
10 | CNC(=O)c1cc(Oc2ccc(NC(=O)Nc3ccc(Cl)c(C(F)(F)F)c3)cc2)ccn1 [Sorafenib, sorafenib tosylate] | 154 ± 30.4 ng/mL | – | – | – | – | – | – | 1 h | – | 558 ng·h/mL | – | –
11 | Cc1ccc(NC(=O)c2ccc(CN3CCN(C)CC3)cc2)cc1Nc1nccc(-c2cccnc2)n1 [Imatinib] | – | 53.1 ± 20.1 ng/mL | 55.7 ± 28.6 ng/mL | 68.8 ± 63.8 ng/mL | 48.1 ± 56.9 ng/mL | 19.9 ± 19 ng/mL | 11.1 ± 19.2 ng/mL | – | – | – | – | –
